The first data set has as its system YT. The experiment in a line: Cytotoxicity against human YT cells assessed as dead cells at 1 uM after 24 hrs. It is filed as functional.
Conditions: not given
Put shortly:
(§1)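 Dienones added as DMSO solutions to cells in RPMI medium and incubated 24 h at 37°C. Cytotoxicity was scored as cell-membrane disruption by propidium iodide staining and expressed as percentage of dead cells, averaged over three independent experiments.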
Take `Cc1ccc(/C=C2\CN(C(=O)C(=O)N3C/C(=C\c4ccc(C)cc4)C(=O)/C(=C/c4ccc(C)cc4)C3)C/C(=C\c3ccc(C)cc3)C2=O)cc1`: the Activity came to 20.1%.

Test system in another data set: not listed separately
The experiment in a line: Cytotoxicity against human HuT-102 cells assessed as dead cells at 1 uM after 24 hrs. In kind it is functional.
Conditions: not given
Put shortly: as §1
For `Cc1ccc(/C=C2\CN(C(=O)C(=O)N3C/C(=C\c4ccc(C)cc4)C(=O)/C(=C/c4ccc(C)cc4)C3)C/C(=C\c3ccc(C)cc3)C2=O)cc1`, the Activity amounted to 13.9%.

The test system of a further data set is HeLa. The experiment in a line: Antiproliferative activity against human HeLa cells after 72 hrs by coulter counting analysis.
Conditions: not given
In kind it is functional, cell-based. The essentials:
(§2)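 Cells exposed to a range of concentrations in RPMI 1640 at 37°C for 72 h. Surviving cells counted by Coulter counter. IC50 taken from concentration-response curves, mean ± SD of at least three independent experiments.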
For the compound `Cc1ccc(/C=C2\CN(C(=O)C(=O)N3C/C(=C\c4ccc(C)cc4)C(=O)/C(=C/c4ccc(C)cc4)C3)C/C(=C\c3ccc(C)cc3)C2=O)cc1`, the concentration for half-maximal inhibition (IC50) came to 3.79 µM.

Test system in another data set: not listed separately
Kind of data set: Cytotoxicity against human SupT1 cells assessed as dead cells at 1 uM after 24 hrs. It is filed as functional, SUP-T1.
Conditions: not given
Put shortly:
as §1
For `Cc1ccc(/C=C2\CN(C(=O)C(=O)N3C/C(=C\c4ccc(C)cc4)C(=O)/C(=C/c4ccc(C)cc4)C3)C/C(=C\c3ccc(C)cc3)C2=O)cc1`, the Activity came out at 18.8%.

The subject of another data set is CCRF-CEM. The experiment in a line: Antiproliferative activity against human CEM cells after 72 hrs by coulter counting analysis. It is filed as functional, cell-based.
Conditions: not given
The essentials: as §2
Turning to `Cc1ccc(/C=C2\CN(C(=O)C(=O)N3C/C(=C\c4ccc(C)cc4)C(=O)/C(=C/c4ccc(C)cc4)C3)C/C(=C\c3ccc(C)cc3)C2=O)cc1`, 7.72 µM corresponded to half-maximal inhibition (IC50).

The subject of the next data set is MCF7. The experiment in a line: Cytotoxicity against human MCF7 cells assessed as dead cells at 1 uM after 24 hrs. It is filed as functional.
Conditions: not given
The essentials:
as §1
Take `Cc1ccc(/C=C2\CN(C(=O)C(=O)N3C/C(=C\c4ccc(C)cc4)C(=O)/C(=C/c4ccc(C)cc4)C3)C/C(=C\c3ccc(C)cc3)C2=O)cc1`: the Activity stood at 0%.

Another data set deals with BJAB. Kind of data set: Cytotoxicity against human BJAB cells assessed as dead cells at 1 uM after 24 hrs.
Conditions: not given
In kind it is functional. The essentials: as §1
As for `Cc1ccc(/C=C2\CN(C(=O)C(=O)N3C/C(=C\c4ccc(C)cc4)C(=O)/C(=C/c4ccc(C)cc4)C3)C/C(=C\c3ccc(C)cc3)C2=O)cc1`, the Activity is given as 41.5%.

The test system of the next data set is Raji. The experiment in a line: Cytotoxicity against human Raji cells assessed as dead cells at 1 uM after 24 hrs.
Conditions: not given
It is filed as functional. The essentials:
as §1
Regarding `Cc1ccc(/C=C2\CN(C(=O)C(=O)N3C/C(=C\c4ccc(C)cc4)C(=O)/C(=C/c4ccc(C)cc4)C3)C/C(=C\c3ccc(C)cc3)C2=O)cc1`, the Activity came to 41.5%.

Test system in the next data set: not listed separately
Kind of data set: Cytotoxicity against human MDA231 cells assessed as dead cells at 1 uM after 24 hrs. In kind it is functional, MDA-MB-231.
Conditions: not given
Put shortly:
as §1
As for `Cc1ccc(/C=C2\CN(C(=O)C(=O)N3C/C(=C\c4ccc(C)cc4)C(=O)/C(=C/c4ccc(C)cc4)C3)C/C(=C\c3ccc(C)cc3)C2=O)cc1`, the Activity stood at 9.3%.

Test system in the next data set: not listed separately
Kind of data set: Cytotoxicity against human MCF10A cells assessed as dead cells at 1 uM after 24 hrs. Conditions: mcf-10a. In kind it is cell-based. The essentials:
(§3)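 Compounds added from DMSO solutions to cells in medium (RPMI; DMEM for Hs-27 fibroblasts) and incubated 24 h at 37°C. Membrane disruption scored by propidium iodide uptake. Result is percentage of dead cells, average of three independent experiments.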
For `Cc1ccc(/C=C2\CN(C(=O)C(=O)N3C/C(=C\c4ccc(C)cc4)C(=O)/C(=C/c4ccc(C)cc4)C3)C/C(=C\c3ccc(C)cc3)C2=O)cc1`, the Activity is listed as 9.3%.

Test system in a further data set: not listed separately
The experiment in a line: Antiproliferative activity against human Molt4/C8 cells after 72 hrs by coulter counting analysis. It is filed as functional, cell-based. The settings on record: MOLT-4, 72 h. Put shortly:
as §2
`Cc1ccc(/C=C2\CN(C(=O)C(=O)N3C/C(=C\c4ccc(C)cc4)C(=O)/C(=C/c4ccc(C)cc4)C3)C/C(=C\c3ccc(C)cc3)C2=O)cc1`: the IC50 worked out at 1.66 µM.

Test system in another data set: not listed separately
Kind of data set: Cytotoxicity against human MOLT3 cells assessed as dead cells at 1 uM after 24 hrs. In kind it is functional, MOLT-3.
Conditions: not given
Put shortly:
as §1
In the case of `Cc1ccc(/C=C2\CN(C(=O)C(=O)N3C/C(=C\c4ccc(C)cc4)C(=O)/C(=C/c4ccc(C)cc4)C3)C/C(=C\c3ccc(C)cc3)C2=O)cc1`, the Activity amounted to 0.8%.

Test system in another data set: not listed separately
Kind of data set: Cytotoxicity against human NALM6 cells assessed as dead cells at 1 uM after 24 hrs. It is filed as functional, NALM-6.
Conditions: not given
The essentials:
as §1
`Cc1ccc(/C=C2\CN(C(=O)C(=O)N3C/C(=C\c4ccc(C)cc4)C(=O)/C(=C/c4ccc(C)cc4)C3)C/C(=C\c3ccc(C)cc3)C2=O)cc1`: the Activity was 59.5%.

Another data set deals with CCRF-CEM. Kind of data set: Cytotoxicity against human CEM cells assessed as dead cells at 1 uM after 24 hrs. It is filed as functional.
Conditions: not given
Put shortly: as §1
As to `Cc1ccc(/C=C2\CN(C(=O)C(=O)N3C/C(=C\c4ccc(C)cc4)C(=O)/C(=C/c4ccc(C)cc4)C3)C/C(=C\c3ccc(C)cc3)C2=O)cc1`, the Activity came out at 68.4%.

Test system in the next data set: not listed separately
The experiment in a line: Cytotoxicity against human 22Rvl cells assessed as dead cells at 1 uM after 24 hrs. In kind it is functional.
Conditions: not given
The essentials: as §1
For `Cc1ccc(/C=C2\CN(C(=O)C(=O)N3C/C(=C\c4ccc(C)cc4)C(=O)/C(=C/c4ccc(C)cc4)C3)C/C(=C\c3ccc(C)cc3)C2=O)cc1`, the Activity is given as 16.2%.

For the next data set, the system named is L1210. The experiment in a line: Antiproliferative activity against mouse L1210 cells after 72 hrs by coulter counting analysis. It is filed as functional, cell-based. The settings on record: L1210, 72 h.
`Cc1ccc(/C=C2\CN(C(=O)C(=O)N3C/C(=C\c4ccc(C)cc4)C(=O)/C(=C/c4ccc(C)cc4)C3)C/C(=C\c3ccc(C)cc3)C2=O)cc1` yielded an IC50 of 9.09 µM.

A further data set deals with DU-145. Kind of data set: Cytotoxicity against human DU145 cells assessed as dead cells at 1 uM after 24 hrs. In kind it is functional.
Conditions: not given
The essentials: as §1
As for `Cc1ccc(/C=C2\CN(C(=O)C(=O)N3C/C(=C\c4ccc(C)cc4)C(=O)/C(=C/c4ccc(C)cc4)C3)C/C(=C\c3ccc(C)cc3)C2=O)cc1`, the Activity is listed as 26%.

In another data set the test system is Jurkat. Kind of data set: Cytotoxicity against human Jurkat cells assessed as dead cells at 1 uM after 24 hrs. It is filed as functional.
Conditions: not given
Put shortly: as §1
Turning to `Cc1ccc(/C=C2\CN(C(=O)C(=O)N3C/C(=C\c4ccc(C)cc4)C(=O)/C(=C/c4ccc(C)cc4)C3)C/C(=C\c3ccc(C)cc3)C2=O)cc1`, the Activity stood at 80.7%.

A further data set has as its system EL4. Kind of data set: Cytotoxicity against mouse EL4 cells assessed as dead cells at 1 uM after 24 hrs. It is filed as functional.
Conditions: not given
The essentials: as §1
As for `Cc1ccc(/C=C2\CN(C(=O)C(=O)N3C/C(=C\c4ccc(C)cc4)C(=O)/C(=C/c4ccc(C)cc4)C3)C/C(=C\c3ccc(C)cc3)C2=O)cc1`, the Activity stood at 43.5%.

The subject of the next data set is HS27. Kind of data set: Cytotoxicity against human HS27 cells assessed as dead cells at 1 uM after 24 hrs. It is filed as cell-based. Conditions: hs27, 24 h. Put shortly:
as §3
Consider `Cc1ccc(/C=C2\CN(C(=O)C(=O)N3C/C(=C\c4ccc(C)cc4)C(=O)/C(=C/c4ccc(C)cc4)C3)C/C(=C\c3ccc(C)cc3)C2=O)cc1`, for which the Activity is reported as 12%.

A further data set relates to Ramos. Kind of data set: Cytotoxicity against human Ramos cells assessed as dead cells at 1 uM after 24 hrs. In kind it is functional.
Conditions: not given
Put shortly:
as §1
`Cc1ccc(/C=C2\CN(C(=O)C(=O)N3C/C(=C\c4ccc(C)cc4)C(=O)/C(=C/c4ccc(C)cc4)C3)C/C(=C\c3ccc(C)cc3)C2=O)cc1`: the Activity amounted to 84.4%.

For the next data set, the system named is LAPC4. Kind of data set: Cytotoxicity against human LAPC4 cells assessed as dead cells at 1 uM after 24 hrs. In kind it is functional.
Conditions: not given
The essentials: as §1
Consider `Cc1ccc(/C=C2\CN(C(=O)C(=O)N3C/C(=C\c4ccc(C)cc4)C(=O)/C(=C/c4ccc(C)cc4)C3)C/C(=C\c3ccc(C)cc3)C2=O)cc1`, for which the Activity is on record as 2.4%.

In the next data set the test system is HCC70. The experiment in a line: Cytotoxicity against human HCC70 cells assessed as dead cells at 1 uM after 24 hrs.
Conditions: not given
It is filed as functional. The essentials: as §1
With `Cc1ccc(/C=C2\CN(C(=O)C(=O)N3C/C(=C\c4ccc(C)cc4)C(=O)/C(=C/c4ccc(C)cc4)C3)C/C(=C\c3ccc(C)cc3)C2=O)cc1`, the Activity came to 11.9%.

These data come from ChEMBL document CHEMBL3352437, “Novel 3,5-bis(arylidene)-4-oxo-1-piperidinyl dimers: structure-activity relationships and potent antileukemic and antilymphoma cytotoxicity” (Eur J Med Chem, 2014).
